Myeloid diff MLP: compounds promoting myeloid differentiation. ER-HoxA9 myeloid progenitors, lysozyme-GFP differentiation, flow cytometry. calls only at 10 µM. hit rate 1% among 360,000. AID 624256;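 active = normalized GFP-positive differentiation at or above the plate's own cutoff, the solvent-only control mean plus 3 SD; inconclusive = no clear call, values can overlap the other calls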;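 note: cells exposed to compound for four days before flow analysis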
Rpn11 inh: Rpn11 (human) deubiquitinase inhibition. O00487. human 26S proteasome, Ub4-pepOG fluorescence polarization; 20S core pre-blocked with epoxomicin. inhibition, % at 20 µM. hit rate 0.59% among 360,000. AID 588493;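 active = inhibition at 20 µM, scaled to each plate's controls, above about 33%, limit read from the data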
Target sequence (O00487 whole entry, looked up): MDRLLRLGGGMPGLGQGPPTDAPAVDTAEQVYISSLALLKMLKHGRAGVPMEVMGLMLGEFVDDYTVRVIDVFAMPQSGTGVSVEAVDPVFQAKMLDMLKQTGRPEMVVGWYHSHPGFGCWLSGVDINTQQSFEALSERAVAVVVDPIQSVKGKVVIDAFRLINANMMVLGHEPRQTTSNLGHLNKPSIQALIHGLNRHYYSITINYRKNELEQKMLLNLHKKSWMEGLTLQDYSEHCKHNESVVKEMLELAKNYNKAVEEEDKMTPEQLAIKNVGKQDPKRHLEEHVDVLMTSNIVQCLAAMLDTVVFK
HNF4A DNA FP: change in binding of human HNF4 alpha to DNA. HNF4a-FITC DNA binding, fluorescence polarization, 1 h. P41235. activity change, % at 10 µM. hit rate 0.3% among 360,000; in the data active = activity change above about 30%, passing the limit was not always enough
CSN inh: inhibitors of human CSN-mediated cullin deneddylation; Q92905; Purified CSN, SCF-Nedd8-OG deneddylation, fluorescence polarization; inhibition, % at 12.5 µM; hit rate 0.38% among 360,000; AID 651999;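 active = pattern-corrected inhibition above about 35%, with an unprinted fluorescence ratio check between 0.5 and 1.5, limit read from the data, passing the limit was not always enough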
Target sequence (Q92905 whole entry, looked up, one chain of several): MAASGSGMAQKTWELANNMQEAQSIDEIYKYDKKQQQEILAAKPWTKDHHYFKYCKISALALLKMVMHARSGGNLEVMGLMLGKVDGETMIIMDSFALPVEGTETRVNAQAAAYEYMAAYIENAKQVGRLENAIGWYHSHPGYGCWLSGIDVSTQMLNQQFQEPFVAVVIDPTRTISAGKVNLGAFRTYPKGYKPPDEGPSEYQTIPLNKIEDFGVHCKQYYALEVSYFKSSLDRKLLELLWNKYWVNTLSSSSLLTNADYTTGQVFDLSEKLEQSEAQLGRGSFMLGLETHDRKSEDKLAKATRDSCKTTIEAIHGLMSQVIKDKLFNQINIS
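Assay system: Purified human Csn5 enzyme expressed in HEK293T cells | Amount: Enzyme 0.24 nM | Measured by: Fluorescence polarization readout | Medium: Tris/NaCl/DTT buffer, pH 7.5 | Compound dosing: One concentration, 12.5 µM, 0.25% DMSO | Times: 90 min incubation of compound, enzyme and substrate at room temperature | Control set: no-enzyme wells high, enzyme-with-substrate wells low | Read-out: % inhibition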
TPT1 inhibitor: inhibitors of Candida albicans tRNA 2'-phosphotransferase TPT1; inhibition, % at 5 µM; AID 1962; recombinant caTPT1, FP RNA substrate dephosphorylation; hit rate 0.81% among 300,000;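 active = inhibition above the mean of all tested compounds plus 3 SD, set per screening campaign, cut at about 24% in these data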
Large screens that a line does not name were inactive. This is a sample that favours compounds with a hit; in the whole collection about 2.3% have one here.

Cc1sc2ncnc(NCC3COc4ccccc4O3)c2c1C (stereo unspecified)	Myeloid diff MLP active
Cc1ccc(NC(=O)Cn2nnc(C(=O)NCc3ccccc3)c2N)cc1C	none
Cc1nnc(-c2cccc(Br)c2)c2cn(-c3ccc(Br)cc3)nc12	HNF4A DNA FP 63
O=C(CNC(=O)c1ccccc1F)NNC(=O)c1ccccc1O	Myeloid diff MLP active
CCOc1ccc(CCN2C(=S)N([C@@H](Cc3ccc(O)cc3)CN3CCC[C@@H]3CN3C(=S)NC[C@@H]3CC(C)C)C[C@@H]2Cc2ccc(O)cc2)cc1	Myeloid diff MLP active (no result: TPT1 inhibitor)
CC(=O)N1CCN(c2ccc(C(N)=O)cc2[N+](=O)[O-])CC1	none
COc1ccc2c(c1)CSC(c1ccccc1)C2=O (stereo unspecified)	none (no result: TPT1 inhibitor)
CCC(C)(C)C1CCc2nc3ccccc3c(C(=O)OC(C)C(=O)Nc3c(C)n(C)n(-c4ccccc4)c3=O)c2C1 (stereo unspecified)	Myeloid diff MLP active
COC(=O)c1ccn(CC(=O)NC2CCCCC2)n1	Myeloid diff MLP active
CC1CCN(S(=O)(=O)c2ccc(N/N=C(/C#N)C(N)=O)cc2)CC1	none
CN(C(=O)CSCC(=O)Nc1ccc(Cl)cc1)C1CCCCC1	none (no result: TPT1 inhibitor)
O=C(C1CCC(CNc2nc(=S)[nH]c3ccccc23)CC1)N1CCN(c2ccccn2)CC1 (stereo unspecified)	Myeloid diff MLP active
COc1ccccc1CNS(=O)(=O)c1cc(C)ccc1OC	none
Cc1ccc(C)n1-c1cccc(C(=O)O)c1	TPT1 inhibitor 51 (no result: Myeloid diff MLP, Rpn11 inh, HNF4A DNA FP, CSN inh)
COc1ccc(-n2cc3c(-c4cccc(Br)c4)nnc(C)c3n2)cc1	Myeloid diff MLP active (not shown: Rpn11 inh)
c1cncc(-c2nc(-c3cccs3)cs2)c1	Myeloid diff MLP active
CCC(=O)N[C@@H]1C=C[C@@H](CC(=O)NCc2ccccc2F)O[C@@H]1CO	none (no result: Rpn11 inh, TPT1 inhibitor)
COc1cccc(Nc2ncccc2C(=O)NCc2ccccc2)c1	Myeloid diff MLP active (no result: TPT1 inhibitor)
O=c1nc(Nc2ccccc2)sc2ccc([N+](=O)[O-])cc12	CSN inh 43
COc1ccc(C(=O)/C=C/Nc2ccc([N+](=O)[O-])cc2C)c(OC)c1	none
O=C(CSc1nc2c([nH]c3ccccc32)c(=O)n1-c1cccc(Cl)c1)N1CCOCC1	CSN inh 80
COc1ccc(CNC(=O)CSc2nc(-c3ccccc3)cc(-c3cccs3)c2C#N)cc1	none
CC1(c2nnnn2-c2ccc3c(c2)OCCO3)CCC(=O)N1CCCn1ccnc1 (stereo unspecified)	CSN inh 102.3 (no result: Rpn11 inh, TPT1 inhibitor)
c1cc2c3c(cccc3c1)C(N1CCOCC1)=N2	none
Cc1cc(C)cc(NC(=O)Nc2c(Br)cnn2C)c1	none
COc1cc(C=C2C(=O)c3ccccc3C2=O)cc(OC)c1	Myeloid diff MLP active
Cc1cc(C)n2c(SCC(=O)NCc3ccco3)nnc2n1	none
O=C(COC(=O)c1ccccc1NC(=O)c1ccco1)NC1CC1	none
O=C(NCC1CCCO1)c1ccccc1S(=O)(=O)c1ccc([N+](=O)[O-])cc1 (stereo unspecified)	Myeloid diff MLP active
CCC(=O)NC(c1cc(Cl)c2ccccc2c1O)C(C)C (stereo unspecified)	Myeloid diff MLP active (no result: TPT1 inhibitor)
Cc1cccc(COCCN2CCN(S(=O)(=O)c3ccccc3)CCC2=O)c1	Myeloid diff MLP active
O=c1c2cc(F)ccc2[nH]c(=S)n1Cc1ccc(F)cc1	none (no result: Myeloid diff MLP)
Cc1cccc(S(=O)(=O)c2c(N)n(Cc3ccco3)c3nc4ccccc4nc23)c1	Myeloid diff MLP active (not shown: Rpn11 inh)
COCCCNC(=O)CCCn1c(=O)c2ccccc2n(CC(=O)Nc2c(C)cc(C)cc2C)c1=O	Myeloid diff MLP active
O=C(CNC(=O)c1ccc2c(c1)OCO2)N/N=C(Br)/C=C/c1ccccc1	Myeloid diff MLP active
Nc1ccc2ccccc2c1[N+](=O)[O-]	none (no result: TPT1 inhibitor)
COc1ccc(N=C2NC(=O)/C(=C/c3ccco3)S2)cc1	none
COc1cc(O)c(CCC(=O)c2ccc(OC)c(OC)c2)c(OC)c1	none
CCOC(=O)[C@H]1[C@H]2COc3ccccc3[C@@H]2N2C(=O)CNC(=O)[C@@]12C	Myeloid diff MLP active (no result: TPT1 inhibitor)
CCN(Cc1ccccc1)C(=O)c1cccc(S(=O)(=O)N2CCN(c3ccccc3)CC2)c1	Myeloid diff MLP active
Cc1cc(NC(=O)CS(=O)(=O)c2cn(Cc3ccccc3Cl)c3ccccc23)no1	Myeloid diff MLP active
Cc1noc(/C=C/c2ccc(-c3ccccc3Cl)o2)c1[N+](=O)[O-]	Myeloid diff MLP active, TPT1 inhibitor 138 (not shown: Rpn11 inh)
Cc1ccccc1Nc1nc(Cl)c(C=O)s1	TPT1 inhibitor 27.1
CC(=O)c1c(C)n(C)c2ccc(OC(=O)c3ccco3)cc12	Myeloid diff MLP active
COc1cccc(-c2cnc3c(NC=O)cc(-c4cc(OC)c(OC)c(OC)c4)cn23)c1	Myeloid diff MLP active (no result: TPT1 inhibitor)
CCNC(=O)C1(C)CCCN(Cc2cccc(Oc3ccccc3)c2)C1 (stereo unspecified)	none (no result: TPT1 inhibitor)
COc1ccc(NC(=O)c2sc(=O)n(Cc3ccccc3C#N)c2C)cc1OC	none (no result: TPT1 inhibitor)
C[C@@H](c1ccccc1)N1C[C@H](COCc2ccccc2)Oc2cc(N3CC[C@@H](O)C3)ccc2S1(=O)=O	Myeloid diff MLP active (no result: Rpn11 inh, TPT1 inhibitor)
C=CC[n+]1ccn(-c2nc3ccccc3nc2[N-]S(=O)(=O)c2cccs2)c1	Myeloid diff MLP active
NC(=O)C1(N2CCCCC2)CCN(C(=O)c2cccs2)CC1	Myeloid diff MLP active
O=C1NC[C@@H](CCCCN2C[C@H](Cc3ccc(O)cc3)N(Cc3ccccc3)C(=O)C2=O)N(Cc2ccccc2)C1=O	none (no result: Rpn11 inh, TPT1 inhibitor)
Cc1ccc2nc(-c3ccccn3)c(Nc3ccccc3C)n2c1	HNF4A DNA FP 38.6
Cc1ccc(S(=O)(=O)N2[C@H](CC(=O)c3ccc(F)cc3)OC[C@@H]2C)cc1	none (no result: Rpn11 inh, TPT1 inhibitor)
Cc1ccc(C(C)C)cc1OCC(=O)Nc1ccc(N2CCCCC2)cc1	none
CC1CC(C)CN(C(=O)CN2C(=O)NC3(CCCCCC3)C2=O)C1 (stereo unspecified)	none (no result: TPT1 inhibitor)
O=C(NCCNC(=O)c1ccccc1Br)c1cccnc1	none
CCOc1cc(OCC)cc(C(=O)NCCN2CCC(n3c(=O)[nH]c4ccccc43)CC2)c1	none (no result: Rpn11 inh, TPT1 inhibitor)
O=C1Nc2ccccc2-n2nnnc2C1N1CCN(C(=O)C2CCCO2)CC1 (stereo unspecified)	none (no result: Rpn11 inh, TPT1 inhibitor)
